In brackets after ≈: the same amount, converted by molar mass.
How the values were obtained:
Escherichia coli [1] = test: microbe, parasite or virus in culture; details: ATCC 25992
Proteus mirabilis = test: Antibacterial activity against Proteus mirabilis ATCC 29906 by Etest method in presence of 4 ug/ml NAB7073; format: functional
Escherichia coli [2] = test: microbe, parasite or virus in culture; details: ATCC 25992; remark: listed apart in the source
Enterobacter cloacae [3] = test: Antibacterial activity against Enterobacter cloacae ATCC 23355 […] by Etest method in presence of NAB7061; format: functional
Serratia marcescens = test: Antibacterial activity against Serratia marcescens ATCC 8100 by Etest method in presence of 4 ug/ml NAB7072; format: functional
Pseudomonas aeruginosa [4] = test: Antibacterial activity against Pseudomonas aeruginosa ATCC 27853by Etest method in presence of 2 ug/ml NAB739; format: functional
Pseudomonas aeruginosa [5] = test: Antibacterial activity against Pseudomonas aeruginosa ATCC 27853by Etest method in presence of […] NAB739; format: functional
Escherichia coli [6] = test: Antibacterial activity against Escherichia coli IH3080 by Etest method in presence of 1 ug/ml NAB7061; format: functional
Escherichia coli [7] = test: Antibacterial activity against Escherichia coli ATCC […] by Etest method in presence of 4 ug/ml NAB7064; format: functional
Klebsiella pneumoniae [8] = test: Antibacterial activity against Klebsiella pneumoniae ATCC 13883 by Etest method in presence of 1 ug/ml NAB7061; format: functional
Method in brief: (§1)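 MICs of the antibiotic taken from E-strips on Mueller-Hinton agar, run both with and without peptide. […] Inoculum was prepared per the strip manufacturer, matching CLSI M2-A9.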

Escherichia coli [9] = test: Antibacterial activity against 5 x 10^5 CFU/ml Escherichia coli ATCC 25992 in presence of 8 ug/ml NAB7061 by Checkerboard method; format: functional
Escherichia coli [10] = test: microbe, parasite or virus in culture; details: ATCC 25992; remark: listed apart in the source
Escherichia coli [11] = test: Antibacterial activity against Escherichia coli IH3080 by Etest method in presence of NAB7061; format: functional
Acinetobacter baumannii [12] = test: Antibacterial activity against Acinetobacter baumannii ATCC 19606 by Etest method in presence of NAB739; format: functional
Acinetobacter baumannii [13] = test: Antibacterial activity against Acinetobacter baumannii F264 by Etest method in presence of 0.5 ug/ml NAB739; format: functional
Escherichia coli [14] = test: Antibacterial activity against Escherichia coli ATCC 25992 by Etest method; format: functional
Method in brief: (§2)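 E-strip MIC on Mueller-Hinton agar without added peptide; inoculum per manufacturer, matching CLSI M2-A9.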

Enterobacter cloacae [15] = test: Antibacterial activity against Enterobacter cloacae ATCC 23355 by Etest method; format: functional
Method in brief: as §2

Escherichia coli [16] = test: Antibacterial activity against Escherichia coli ATCC 25992 in presence of NAB7061; format: functional
Escherichia coli [17] = test: Antibacterial activity against 5 x 10^5 CFU/ml Escherichia coli ATCC 25992 in presence of 16 ug/ml NAB7061 by Checkerboard method; format: functional
Enterobacter cloacae [18] = test: Antibacterial activity against Enterobacter cloacae by Etest method in presence of 4 ug/ml NAB7068; format: functional
Klebsiella pneumoniae [19] = test: Antibacterial activity against Klebsiella pneumoniae ATCC 13883 by Etest method in presence of NAB7061; format: functional
Method in brief: as §1

Klebsiella pneumoniae [20] = test: Antibacterial activity against Klebsiella pneumoniae ATCC 13883 by Etest method; format: functional
Method in brief: as §1

Escherichia coli [21] = test: Antibacterial activity against Escherichia coli by Etest method in presence of 4 ug/ml NAB7061; format: functional
Proteus vulgaris = test: Antibacterial activity against Proteus vulgaris ATCC 13315 by Etest method in presence of 4 ug/ml NAB7074; format: functional
Acinetobacter baumannii [22] = test: Antibacterial activity against Acinetobacter baumannii ATCC 19606 by Etest method in presence of 1 ug/ml NAB739; format: functional
Klebsiella pneumoniae [23] = test: Antibacterial activity against Klebsiella pneumoniae CCUG45421 by Etest method in presence of 4 ug/ml NAB7063; format: functional
Escherichia coli [24] = test: Antibacterial activity against 5 x 10^5 CFU/ml Escherichia coli ATCC […] by Etest method by Etest in presence of 4 ug/ml NAB7061; format: functional
Method in brief: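 Antibiotic MICs were read from E-strips on Mueller-Hinton agar containing the peptide at 1 to 16 μg/ml in twofold steps, or at a single 4 μg/ml, and on agar without peptide. The inoculum was prepared per the strip maker's instructions and matched CLSI M2-A9. Values come from two independent determinations.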

Acinetobacter baumannii [25] = test: Antibacterial activity against Acinetobacter baumannii ATCC 19606 by Etest method; format: functional
Escherichia coli [26] = test: Antibacterial activity against 5 x 10^5 CFU/ml Escherichia coli ATCC […] by Etest method by Etest in presence of 1 ug/ml NAB7061; format: functional
Pseudomonas aeruginosa [27] = test: Antibacterial activity against Pseudomonas aeruginosa ATCC 27853by Etest method in presence of 0.5 ug/ml NAB739; format: functional
Method in brief: as §1

Escherichia coli [28] = test: Antibacterial activity against 5 x 10^5 CFU/ml Escherichia coli ATCC 25992 in presence of 2 ug/ml NAB7061 by Checkerboard method; format: functional
Acinetobacter baumannii [29] = test: Antibacterial activity against Acinetobacter baumannii F264 by Etest method in presence of […] NAB739; format: functional
Pseudomonas aeruginosa [30] = test: Antibacterial activity against Pseudomonas aeruginosa ATCC 27853by Etest method; format: functional
Method in brief: as §1

Escherichia coli [31] = test: Antibacterial activity against Escherichia coli ATCC […] by Etest method in presence of 1 ug/ml NAB7061; format: functional
Klebsiella pneumoniae [32] = test: Antibacterial activity against Klebsiella pneumoniae ATCC 13883 by Etest method in presence of 2 ug/ml NAB7061; format: functional
Method in brief: as §1

Escherichia coli [33] = test: Antibacterial activity against 5 x 10^5 CFU/ml Escherichia coli ATCC […] by Etest method by Etest in presence of 2 ug/ml NAB7061; format: functional
Escherichia coli [34] = test: Antibacterial activity against Escherichia coli IH3080 by Etest method in presence of 2 ug/ml NAB7062; format: functional
Citrobacter freundii = test: Antibacterial activity against Citrobacter freundii ATCC 8090 by Etest method in presence of 4 ug/ml NAB7069; format: functional
Acinetobacter baumannii [35] = test: Antibacterial activity against Acinetobacter baumannii F264 by Etest method; format: functional
Method in brief: as §2

Escherichia coli [36] = test: Antibacterial activity against Escherichia coli IH3080 by Etest method; format: functional
Method in brief: as §2

Enterobacter cloacae [37] = test: Antibacterial activity against Enterobacter cloacae ATCC 23355 […] by Etest method in presence of 1 ug/ml NAB7061; format: functional
Escherichia coli [38] = test: microbe, parasite or virus in culture; details: ATCC 25992; remark: listed apart in the source
Acinetobacter baumannii [39] = test: Antibacterial activity against Acinetobacter baumannii by Etest method in presence of 4 ug/ml NAB7071; format: functional
Pseudomonas aeruginosa [40] = test: Antibacterial activity against Pseudomonas aeruginosa ATCC 27853by Etest method in presence of 1 ug/ml NAB739; format: functional
Method in brief: as §1

Acinetobacter baumannii [41] = test: Antibacterial activity against Acinetobacter baumannii ATCC 19606 by Etest method in presence of 0.5 ug/ml NAB739; format: functional

Q: With `CO[C@H]1/C=C/O[C@@]2(C)Oc3c(C)c(O)c4c(O)c(c(/C=N/N5CCN(C)CC5)c(O)c4c3C2=O)NC(=O)/C(C)=C\C=C\[C@H](C)[C@H](O)[C@@H](C)[C@@H](O)[C@@H](C)[C@H](OC(C)=O)[C@@H]1C` [RIFAMPIN] as the molecule, how does the MIC (Escherichia coli [1]) read?
A: 8 µg/mL (≈ 9.72 µM)

Q: What about the MIC (Proteus mirabilis) of the same molecule?
A: 1 µg/mL

Q: And the MIC (Escherichia coli [2])?
A: 8 µg/mL (≈ 9.72 µM)

Q: And the MIC (Enterobacter cloacae [3])?
A: 0.26 µg/mL

Q: What about the MIC (Serratia marcescens) of the same molecule?
A: 16 µg/mL

Q: And the MIC (Pseudomonas aeruginosa [4])?
A: 4 µg/mL

Q: And the MIC (Pseudomonas aeruginosa [5])?
A: 32 µg/mL

Q: And the MIC (Escherichia coli [6])?
A: 0.25 µg/mL

Q: And the MIC (Escherichia coli [7])?
A: 0.016 µg/mL

Q: And the MIC (Klebsiella pneumoniae [8])?
A: 1.5 µg/mL

Q: And the MIC (Escherichia coli [9])?
A: 0.031 µg/mL

Q: And the MIC (Escherichia coli [10])?
A: 8 µg/mL (≈ 9.72 µM)

Q: And the MIC (Escherichia coli [11])?
A: ≤ 0.055 µg/mL

Q: And the “fractional inhibitory concentration index (FICI)” value (Acinetobacter baumannii [12])?
A: 0.126

Q: What about the MIC (Acinetobacter baumannii [13]) of the same molecule?
A: 0.094 µg/mL

Q: What about the MIC (Escherichia coli [14]) of the same molecule?
A: 8 µg/mL (≈ 9.72 µM)

Q: What about the MIC (Enterobacter cloacae [15]) of the same molecule?
A: 12 µg/mL (≈ 14.6 µM)

Q: What about the “fractional inhibitory concentration index (FICI)” value (Escherichia coli [16]) of the same molecule?
A: <=0.128

Q: What about the MIC (Escherichia coli [17]) of the same molecule?
A: 0.031 µg/mL

Q: And the MIC (Enterobacter cloacae [18])?
A: 0.016 µg/mL

Q: What about the MIC (Klebsiella pneumoniae [19]) of the same molecule?
A: ≤ 0.073 µg/mL

Q: What about the MIC (Klebsiella pneumoniae [20]) of the same molecule?
A: > 16 µg/mL

Q: What about the MIC (Escherichia coli [21]) of the same molecule?
A: 0.016 µg/mL

Q: And the MIC (Proteus vulgaris)?
A: 1 µg/mL

Q: And the MIC (Acinetobacter baumannii [22])?
A: 0.006 µg/mL

Q: What about the MIC (Klebsiella pneumoniae [23]) of the same molecule?
A: 2 µg/mL

Q: What about the MIC (Escherichia coli [24]) of the same molecule?
A: 0.016 µg/mL

Q: What about the MIC (Acinetobacter baumannii [25]) of the same molecule?
A: 4 µg/mL (≈ 4.86 µM)

Q: And the MIC (Escherichia coli [26])?
A: 0.19 µg/mL

Q: And the MIC (Pseudomonas aeruginosa [27])?
A: 32 µg/mL

Q: What about the MIC (Escherichia coli [28]) of the same molecule?
A: 0.5 µg/mL

Q: What about the MIC (Acinetobacter baumannii [29]) of the same molecule?
A: 0.38 µg/mL

Q: And the MIC (Pseudomonas aeruginosa [30])?
A: 32 µg/mL (≈ 38.9 µM)

Q: And the MIC (Escherichia coli [31])?
A: 0.19 µg/mL

Q: What about the MIC (Klebsiella pneumoniae [32]) of the same molecule?
A: 0.25 µg/mL

Q: And the MIC (Escherichia coli [33])?
A: 0.064 µg/mL

Q: And the MIC (Escherichia coli [34])?
A: 0.19 µg/mL

Q: And the MIC (Citrobacter freundii)?
A: 0.023 µg/mL

Q: And the MIC (Acinetobacter baumannii [35])?
A: 12 µg/mL (≈ 14.6 µM)

Q: What about the MIC (Escherichia coli [36]) of the same molecule?
A: 8 µg/mL (≈ 9.72 µM)

Q: What about the MIC (Enterobacter cloacae [37]) of the same molecule?
A: 8 µg/mL

Q: And the MIC (Escherichia coli [38])?
A: 8 µg/mL (≈ 9.72 µM)

Q: And the MIC (Acinetobacter baumannii [39])?
A: 0.032 µg/mL

Q: And the MIC (Pseudomonas aeruginosa [40])?
A: 16 µg/mL

Q: What about the MIC (Acinetobacter baumannii [41]) of the same molecule?
A: 0.047 µg/mL
